Experimental findings from ChEMBL document CHEMBL1127809, “Pentamidine congeners. 2. 2-butene-bridged aromatic diamidines and diimidazolines as potential anti-Pneumocystis carinii pneumonia agents” (1994) are described below.

“And” between values parts separate entries of the source, which are not always exact repeats. Identical values can stand only once.

Format in all cases: functional
In assay [1] the test system is Rattus norvegicus. The assay can be described thus: In vivo anti-Pneumocystis carinii toxicity in rats administered intravenously at 10 mg/kg/day; 0 indicates no local, clinical, histologic toxicity. In short, it runs like this: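 Host toxicity in immunosuppressed PCP rats dosed iv daily for 2 weeks. Animals were observed daily for health and well-being. Liver and kidney were examined by light microscopy for pathologic changes. Scoring: 0 = no local, clinical or histologic toxicity; 1+ = all survived, some local injection-site toxicity; 2+ = most survived, some severe distress, clinical toxicity and histopathology; 3+ = acute toxicity or decline with <50% deaths; 4+ = ≥50% deaths.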

The species named for assay [2] is Rattus norvegicus. The assay can be described thus: Anti-Pneumocystis carinii activity was measured as percentage of number of cysts counted per gram of lung tissue. More on the design: concentration or dose not given beside the values. In short, it runs like this: (§1)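 Immunosuppressed rats with PCP; compound given by daily iv injection over 2 weeks at 10 mg/kg/day, or at 5 or 1 mg/kg/day where shown. Saline is the negative control and pentamidine the positive control. Cysts are counted per gram of lung tissue and expressed as % of the saline-treated control ± SE (n rats). Significance is given as P vs saline or vs pentamidine.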

In assay [3] the test system is Rattus norvegicus. The assay can be described thus: Anti- Pneumocystis carinii activity was measured as percentage of number of cysts counted per gram of lung tissue at a dose of 5.0 mg/kg/day. In short, it runs like this: as §1
Assay [4] deals with Rattus norvegicus. The assay can be described thus: Anti- Pneumocystis carinii activity was measured as percentage of number of cysts counted per gram of lung tissue at a dose of 10 mg/kg/day. The method in brief: as §1
Assay [5] relates to Rattus norvegicus. The experiment in a line: Anti- Pneumocystis carinii activity was measured as percentage of number of cysts counted per gram of lung tissue at a dose of 1 mg/kg/day. In short, it runs like this:
as §1

The species entered for assay [6] is Rattus norvegicus. The assay can be described thus: Anti- Pneumocystis carinii activity was measured as percentage of number of cysts counted per gram of lung tissue. The method in brief: as §1

As to `COc1cc(C2=NCCN2)ccc1OC/C=C/COc1ccc(C2=NCCN2)cc1OC.Cl.Cl`, the Toxicity result with Rattus norvegicus [1] is “Toxic”. Besides, the Control in the assay listed under Rattus norvegicus [2] came out at 1.5%.

Take `C(=C/COc1ccc(C2=NCCN2)cc1)/COc1ccc(C2=NCCN2)cc1.Cl.Cl`: in the assay with Rattus norvegicus [1] (route intravenous), the Toxicity was 0. Also, in the assay listed under Rattus norvegicus [2], the Control is 1.22%.

Regarding `COc1cc(C2=NCCN2)ccc1OC/C=C\COc1ccc(C2=NCCN2)cc1OC.Cl.Cl`, the Toxicity entry with Rattus norvegicus [1] was “Local toxicity”. In the assay listed under Rattus norvegicus [2], this compound returned a Control of 15.6%.

Take `C(=C\COc1ccc(C2=NCCN2)cc1)/COc1ccc(C2=NCCN2)cc1.Cl.Cl`: the Control worked out at 5.61% in the assay on Rattus norvegicus [3], 1.38% in the assay on Rattus norvegicus [4], 39.6% with Rattus norvegicus [5] and 1.22% in the assay filed under Rattus norvegicus [2]. For the same compound, the Toxicity in the assay with Rattus norvegicus [1] (route intravenous) worked out at 0.

Turning to `Cl.Cl.N=C(N)c1ccc(OC/C=C\COc2ccc(C(=N)N)cc2)cc1`, in the assay on Rattus norvegicus [1] (route intravenous), the Toxicity worked out at 0. Also, in the assay listed under Rattus norvegicus [2], the Control was found to be 1.1%.

Turning to `COc1cc(C(=N)N)ccc1OC/C=C/COc1ccc(C(=N)N)cc1OC.Cl`, in the assay with Rattus norvegicus [1], the Toxicity entry is given as “Local toxicity”. The same compound showed a Control in the assay filed under Rattus norvegicus [2] of 35.5%.

Regarding `N=C(N)c1ccc(OCCCCCOc2ccc(C(=N)N)cc2)cc1` [PENTAMIDINE], the Control in the assay filed under Rattus norvegicus [6] is <5.31% and <4.95%. In the assay on Rattus norvegicus [1] (route intravenous), this compound displayed a Toxicity of 2.

`Cl.Cl.N=C(N)c1ccc(OC/C=C/COc2ccc(C(=N)N)cc2)cc1`: the Toxicity in the assay with Rattus norvegicus [1] (route intravenous) worked out at 0. The same compound came in with a Control in the assay listed under Rattus norvegicus [2] of 0.67%.

`COc1cc(C(=N)N)ccc1OC/C=C\COc1ccc(C(=N)N)cc1OC.Cl.Cl` returned a Toxicity in the assay with Rattus norvegicus [1] (route intravenous) of 0. In addition, the Control in the assay listed under Rattus norvegicus [2] worked out at 21.4%.
